Data reported in ChEMBL document CHEMBL2150944, “Antimalarial activity of pyrroloiminoquinones from the Australian marine sponge Zyzzya sp” (J Med Chem, 2012).
pIC50: −log10 of the molar value. The source made the active and inactive calls. The calls are words filed in the database; no cut-off is given here.

What was measured:
Plasmodium falciparum [1] = assay: Antimalarial activity against chloroquine-sensitive Plasmodium falciparum 3D7 trophozoite stage assessed as growth inhibition at 204 nM after 10 hrs by [3H]-hypoxanthine incorporation assay; type: functional, organism-based
How it was run: (§1)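 Synchronous 3D7 rings (~10−16 h post-invasion) or trophozoites (~24−30 h post-invasion), 0.5% parasitemia, 5% hematocrit, exposed 4, 6 or 10 h to compound or 0.04% DMSO vehicle. Cultures are washed, plated in triplicate with 0.5 μCi 3H-hypoxanthine, and incorporation is counted after ~48−72 h. Percent growth is relative to matched vehicle controls, from at least two independent experiments.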

[2] = Half life in human liver microsomes at 1 uM after 60 mins; type: ADME, Microsome
How it was run: (§2)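 1 μM compound incubated at 37 °C with human or mouse liver microsomes (0.4 mg/mL protein) in 0.1 M phosphate pH 7.4. Reaction started with an NADPH-regenerating system plus MgCl2 and quenched with ice-cold acetonitrile at time points up to 60 min. Parent loss is followed by LC−MS and fitted to exponential decay, giving half-life and in vitro CLint.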

Mus musculus [3] = assay: Toxicity in Swiss albino mouse assessed as ruffled coat at 8 mg/kg/day for 4 days; type: organism-based; conditions: in vivo, 96 h
How it was run: (§3)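 Healthy mice dosed subcutaneously daily for 4 consecutive days, compound in Tween 80/ethanol (7/3 v/v) diluted 10-fold in distilled water (~0.2 mL). Mice are assessed before and after dosing for weight loss >10%, ruffled coat, shaking, severe pallor, reduced activity and behaviour changes.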

[4] = Intrinsic clearance in mouse liver microsomes assessed as per mg of protein at 1 uM after 60 mins; type: ADME, Microsome; conditions: read-out: CLH; how it was run: as §2
[5] = Half life in mouse liver microsomes at 1 uM after 60 mins; type: ADME, Microsome; how it was run: as §2
[6] = Selectivity index, ratio of IC50 for human HEK293 cells to IC50 for chloroquine-resistant Plasmodium falciparum Dd2; type: toxicity, cell-based; conditions: read-out: Ratio IC50
Plasmodium falciparum [7] = assay: Antimalarial activity against chloroquine-resistant Plasmodium falciparum Dd2 assessed as growth inhibition after 72 hrs by DAPI staining; type: functional, organism-based; conditions: Dd2, 72 h
How it was run: (§4)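 P. falciparum 3D7 or Dd2 at 2% or 3% parasitemia, 0.3% hematocrit, exposed 72 h at 37 °C, 5% CO2. Staining with DAPI plus saponin and Triton X-100, 5 h at room temperature in the dark, then confocal imaging and automated counting of parasite spots. Percent inhibition is calculated against DMSO and 2 μM artemisinin controls.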

Mus musculus [8] = assay: Toxicity in Swiss albino mouse assessed as body weight loss > 10 % upto 4 mg/kg/day, sc for 4 days; type: organism-based; parameters: route subcutaneous; conditions: in vivo, 96 h; how it was run: as §3
[9] = Intrinsic clearance in human liver microsomes assessed as per mg of protein at 1 uM after 60 mins; type: ADME, Microsome; conditions: read-out: CLH; how it was run: as §2
Mus musculus [10] = assay: Toxicity in Swiss albino mouse assessed as severe pallor upto 4 mg/kg/day, sc for 4 days; type: organism-based; parameters: route subcutaneous; conditions: in vivo, 96 h; how it was run: as §3
Plasmodium berghei [11] = assay: Antimalarial activity against chloroquine-sensitive Plasmodium berghei ANKA infected in Swiss albino mouse assessed as suppression of parasitemia at 4 mg/kg/day, ip measured on day 4 post infection by Giemsa staining; type: functional, organism-based
[12] = Plasma concentration in Swiss mouse at 8 mg/kg, sc administered as solution measured 1 hr post dose; type: ADME, organism-based; parameters: dose 8 mg/kg, route subcutaneous
How it was run: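 Nonfasted male Swiss outbred mice (26−34 g), nominal 8 mg/kg subcutaneous into the dorsal skinfold in saline vehicle with 5−7% DMSO. Blood is drawn by cardiac puncture under isoflurane at 0.25, 1 or 4 h (n = 2 per time point) into stabilizer. Plasma is precipitated with acetonitrile and quantified by UPLC−MS against standards in blank mouse plasma.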

HEK293 = assay: Cytotoxicity against human HEK293 cells assessed as growth inhibition after 72 hrs by Alamar blue assay; type: cell-based; conditions: HEK293, 72 h
How it was run: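 HEK293 adherent cells (3000/well) were incubated with compound for 72 h at 37 °C and 5% CO2. Medium was removed, then 10% Alamar Blue was added for 5−6 h. Fluorescence was read at ex 535/em 590 nm. Inhibition was normalised to DMSO and 10 μM puromycin controls. IC50 came from nonlinear variable-slope regression of % inhibition against log dose.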

Plasmodium falciparum [13] = assay: Antimalarial activity against chloroquine-sensitive Plasmodium falciparum 3D7 ring stage assessed as growth inhibition at 408 nM after 10 hrs by [3H]-hypoxanthine incorporation assay; type: functional, organism-based; how it was run: as §1
Mus musculus [14] = assay: Toxicity in Swiss albino mouse assessed as reduced activity upto 4 mg/kg/day, sc for 4 days; type: organism-based; parameters: route subcutaneous; conditions: in vivo, 96 h; how it was run: as §3
Plasmodium falciparum [15] = assay: Antimalarial activity against chloroquine-sensitive Plasmodium falciparum 3D7 trophozoite stage assessed as growth inhibition at 408 nM after 10 hrs by [3H]-hypoxanthine incorporation assay; type: functional, organism-based; how it was run: as §1
[16] = Selectivity index, ratio of IC50 for human HEK293 cells to IC50 for chloroquine-sensitive Plasmodium falciparum 3D7; type: toxicity, cell-based; conditions: read-out: Ratio IC50
Plasmodium falciparum [17] = assay: Antimalarial activity against chloroquine-sensitive Plasmodium falciparum 3D7 assessed as growth inhibition after 72 hrs by DAPI staining; type: functional, organism-based; conditions: 3D7, 72 h; how it was run: as §4
Mus musculus [18] = assay: Toxicity in Swiss albino mouse assessed as ruffled coat upto 4 mg/kg/day for 4 days; type: organism-based; conditions: in vivo, 96 h; how it was run: as §3
Plasmodium falciparum [19] = assay: Antimalarial activity against chloroquine-sensitive Plasmodium falciparum 3D7 ring stage assessed as growth inhibition at 204 nM after 10 hrs by [3H]-hypoxanthine incorporation assay; type: functional, organism-based; how it was run: as §1
Mus musculus [20] = assay: Toxicity in Swiss albino mouse assessed as body weight loss > 10 % at 8 mg/kg/day, sc for 4 days; type: organism-based; parameters: route subcutaneous; conditions: in vivo, 96 h; how it was run: as §3
Mus musculus [21] = assay: Toxicity in Swiss albino mouse assessed as reduced activity at 8 mg/kg/day, sc for 4 days; type: organism-based; parameters: route subcutaneous; conditions: in vivo, 96 h; how it was run: as §3
Mus musculus [22] = assay: Toxicity in Swiss albino mouse assessed as behaviour changes upto 4 mg/kg/day, sc for 4 days; type: organism-based; parameters: route subcutaneous; conditions: in vivo, 96 h; how it was run: as §3
Mus musculus [23] = assay: Toxicity in Swiss albino mouse assessed as shaking upto 4 mg/kg/day, sc for 4 days; type: organism-based; parameters: route subcutaneous; conditions: in vivo, 96 h; how it was run: as §3
HCT-116 = assay: Cytotoxicity against human HCT116 cells; type: functional, cell-based
XRS6 = assay: Cytotoxicity against Chinese hamster Xrs-6 cells; type: cell-based; conditions: Cricetulus griseus
Plasmodium berghei [24] = assay: Antimalarial activity against chloroquine-sensitive Plasmodium berghei ANKA infected in Swiss albino mouse assessed as suppression of parasitemia at 8 mg/kg/day, ip measured on day 4 post infection by Giemsa staining relative to control; type: functional; conditions: route intraperitoneal
[25] = Toxicity in Swiss albino mouse for 4 days; type: organism-based; conditions: in vivo; how it was run: as §3
Plasmodium falciparum [26] = assay: Antimalarial activity against chloroquine-sensitive Plasmodium falciparum 3D7 trophozoite stage assessed as growth inhibition at 180 nM after 10 hrs by [3H]-hypoxanthine incorporation assay; type: functional, organism-based
How it was run: (§5)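 Synchronous 3D7 rings (~10−16 h post-invasion) or trophozoites (~24−30 h post-invasion) were used at 0.5% parasitemia and 5% hematocrit. Cultures were exposed to compound or 0.04% DMSO vehicle for 4, 6 or 10 h, then washed. Triplicate wells received 0.5 μCi 3H-hypoxanthine, and incorporation was counted after ~48−72 h. Results are % growth versus matched vehicle controls, from ≥2 independent experiments.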

Plasmodium berghei [27] = assay: Antimalarial activity against chloroquine-sensitive Plasmodium berghei ANKA infected in Swiss albino mouse assessed as suppression of parasitemia at 8 mg/kg/day, ip measured on day 1 post infection by Giemsa staining relative to control; type: functional; conditions: route intraperitoneal
Plasmodium berghei [28] = assay: Antimalarial activity against chloroquine-sensitive Plasmodium berghei ANKA infected in Swiss albino mouse assessed as suppression of parasitemia at 8 mg/kg/day, ip measured on day 2 post infection by Giemsa staining relative to control; type: functional; conditions: route intraperitoneal
Plasmodium berghei [29] = assay: Antimalarial activity against chloroquine-sensitive Plasmodium berghei ANKA infected in Swiss albino mouse assessed as suppression of parasitemia at 8 mg/kg/day, ip measured on day 3 post infection by Giemsa staining relative to control; type: functional; conditions: route intraperitoneal
Plasmodium falciparum [30] = assay: Antimalarial activity against chloroquine-sensitive Plasmodium falciparum 3D7 trophozoite stage assessed as growth inhibition at 360 nM after 10 hrs by [3H]-hypoxanthine incorporation assay; type: functional, organism-based; how it was run: as §5
Plasmodium falciparum [31] = assay: Antimalarial activity against chloroquine-sensitive Plasmodium falciparum 3D7 ring stage assessed as growth inhibition upto 360 nM after 10 hrs by [3H]-hypoxanthine incorporation assay; type: functional, organism-based; how it was run: as §5
[32] = Plasma concentration in Swiss mouse at 8 mg/kg, sc administered as suspension measured 1 hr post dose; type: ADME, organism-based; parameters: dose 8 mg/kg, route subcutaneous
How it was run: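 Nonfasted male Swiss outbred mice (26−34 g) received a nominal 8 mg/kg subcutaneously into the dorsal skinfold. The compound was given as a suspension in saline vehicle containing 5−7% DMSO. Blood was taken by cardiac puncture under isoflurane at 0.25, 1 or 4 h, with n = 2 mice per time point, into stabilizer-containing heparinized tubes. Plasma was acetonitrile-precipitated and quantified by UPLC−MS.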

Plasmodium berghei [33] = assay: Antimalarial activity against chloroquine-sensitive Plasmodium berghei ANKA infected in ip dosed Swiss albino mouse assessed as suppression of parasitemia measured on day 4 post infection by Giemsa staining; type: functional; conditions: 96 h

C[N+]1=C2C=C(NCCc3ccc(O)cc3)C(=O)c3[nH]cc(c32)CC1.O=C([O-])C(F)(F)F [MAKALUVAMINE J TFA SALT]
growth inhibition (GI) (Plasmodium falciparum [1]): Active | half-life at 1 µM [2]: > 350 min | Activity (Mus musculus [3]): Toxic | microsomal CLint at 1 µM [4]: 41 µL/min/mg | half-life at 1 µM [5]: 42 min | selectivity ratio [6]: 54 | pIC50 (Plasmodium falciparum [7]): 7.66 | Activity (Mus musculus [8]): Non-toxic | microsomal CLint at 1 µM [9]: < 5 µL/min/mg | Activity (Mus musculus [10]): Non-toxic | Activity (Plasmodium berghei [11]): inactive | concentration at 1 h [12]: 1700 nM | pIC50 (HEK293): 5.92 | growth inhibition (GI) (Plasmodium falciparum [13]): Active | Activity (Mus musculus [14]): Non-toxic | growth inhibition (GI) (Plasmodium falciparum [15]): Active | selectivity ratio [16]: 48 | pIC50 (Plasmodium falciparum [17]): 7.60 | Activity (Mus musculus [18]): Non-toxic | growth inhibition (GI) (Plasmodium falciparum [19]): Active | Activity (Mus musculus [20]): Toxic | Activity (Mus musculus [21]): Toxic | Activity (Mus musculus [22]): Non-toxic | Activity (Mus musculus [23]): Non-toxic

Cn1cc2c3c1C(=O)c1[nH]cc(-c4ccc(O)cc4)c1C3=[N+](C)CC2 [TSITSIKAMMAMINE C TRIFLUROACETATE]
growth inhibition (GI) (Plasmodium falciparum [1]): Active | selectivity ratio [6]: 200 | pIC50 (Plasmodium falciparum [7]): 7.74 | pIC50 (HEK293): 5.44 | growth inhibition (GI) (Plasmodium falciparum [13]): Active | growth inhibition (GI) (Plasmodium falciparum [15]): Active | selectivity ratio [16]: 276 | pIC50 (Plasmodium falciparum [17]): 7.89 | growth inhibition (GI) (Plasmodium falciparum [19]): Active

CN1CCc2c[nH]c3c2C1=CC(=O)C3=O [DAMIRONES B]
selectivity ratio [6]: > 32 | pIC50 (Plasmodium falciparum [7]): 5.42 | pIC50 (HEK293): < 3.92 | selectivity ratio [16]: > 10 | pIC50 (Plasmodium falciparum [17]): 4.91

CN1CCc2cn(C)c3c2C1=CC(=O)C3=O [DAMIRONES A]
selectivity ratio [6]: > 333 | pIC50 (Plasmodium falciparum [7]): 6.44 | pIC50 (HEK293): < 3.92 | selectivity ratio [16]: > 63 | pIC50 (Plasmodium falciparum [17]): 5.73

O=C1C(NCCc2ccc(O)cc2)=CC2=NCCc3c[nH]c1c32 [MAKALUVAMINE D]
pIC50 (HCT-116): < 6.77 | pIC50 (XRS6): 7.10

Cn1cc2c3c1C(=O)C(N/C=C/c1ccc(O)cc1)=CC3=[N+](C)CC2.O=C([O-])C(F)(F)F [MAKALUVAMINE G]
Activity (Plasmodium berghei [24]): 48% | MTD at 96 h [25]: 8 mg/kg/day | half-life at 1 µM [2]: 8.8 min | growth inhibition (GI) (Plasmodium falciparum [26]): Active | microsomal CLint at 1 µM [4]: 235 µL/min/mg | half-life at 1 µM [5]: 7.4 min | selectivity ratio [6]: 51 | pIC50 (Plasmodium falciparum [7]): 7.41 | Activity (Plasmodium berghei [27]): 10% | Activity (Plasmodium berghei [28]): 35% | Activity (Plasmodium berghei [29]): 47% | microsomal CLint at 1 µM [9]: 197 µL/min/mg | pIC50 (HEK293): 5.70 | growth inhibition (GI) (Plasmodium falciparum [30]): Active | selectivity ratio [16]: 55 | pIC50 (Plasmodium falciparum [17]): 7.44 | growth inhibition (GI) (Plasmodium falciparum [31]): inactive | concentration at 1 h [32]: < 40 nM

CCN(CC)CCCC(C)Nc1ccnc2cc(Cl)ccc12 (configuration not stated) [CHLOROQUINE]
Activity (Plasmodium berghei [24]): 35% | ED50 (Plasmodium berghei [33]): 1.9 mg/kg/day

Cn1cc2ccnc3c2c1C(=O)C(N)=C3 [MAKALUVAMINE B]
pIC50 (HCT-116): < 6.77 | pIC50 (XRS6): 7.10
